Measurements taken from ChEMBL document CHEMBL2163188, “Discovery of piragliatin--first glucokinase activator studied in type 2 diabetic patients” (J Med Chem, 2012).

Target: T1, Hexokinase-4 (Homo sapiens) (UniProt P35557)
T1 sequence (whole entry): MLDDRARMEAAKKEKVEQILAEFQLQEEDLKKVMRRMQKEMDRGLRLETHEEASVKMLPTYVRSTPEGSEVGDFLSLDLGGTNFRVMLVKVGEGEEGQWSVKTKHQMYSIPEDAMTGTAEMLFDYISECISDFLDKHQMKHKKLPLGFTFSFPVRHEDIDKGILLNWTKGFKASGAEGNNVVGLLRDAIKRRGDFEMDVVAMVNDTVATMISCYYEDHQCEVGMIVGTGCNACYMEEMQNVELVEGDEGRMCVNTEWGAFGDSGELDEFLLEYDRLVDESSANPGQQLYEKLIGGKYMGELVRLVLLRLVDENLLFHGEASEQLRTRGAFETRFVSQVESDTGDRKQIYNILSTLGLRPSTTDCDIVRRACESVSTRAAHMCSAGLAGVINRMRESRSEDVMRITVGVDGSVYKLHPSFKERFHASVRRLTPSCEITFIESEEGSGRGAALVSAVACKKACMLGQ
Experiment: Activation of human recombinant glucokinase assessed as concentration required for 1.5 fold increase in enzymatic activity
In short: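 Human recombinant GK; activator at fixed concentrations from ∼0.010 to 30 μM, each in duplicate, with glucose held at 5 mM. SC1.5 is the activator concentration giving a 1.5-fold rise in enzymatic activity over untreated GK. Assay CV was about 15%.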

Activity [µM]	SMILES
0.292	CS(=O)(=O)c1ccc(C(CC2CCCC2)C(=O)Nc2nccs2)cc1F (racemic)
0.579	CS(=O)(=O)c1ccc(C(CC2CCCC2)C(=O)Nc2nccs2)cc1N (racemic)
